According to ChEMBL document CHEMBL1124208, “Retro-inverso concept applied to the complete inhibitors of enkephalin-degrading enzymes” (J Med Chem, 1988):

Tests used:
Neprilysin = target: T1, Neprilysin (Oryctolagus cuniculus, UniProt P08049); test: Inhibition of [3H]Ala2-Leu-enkephalin binding to Neutral endopeptidase (NEP)
T1 sequence (P08049 whole entry): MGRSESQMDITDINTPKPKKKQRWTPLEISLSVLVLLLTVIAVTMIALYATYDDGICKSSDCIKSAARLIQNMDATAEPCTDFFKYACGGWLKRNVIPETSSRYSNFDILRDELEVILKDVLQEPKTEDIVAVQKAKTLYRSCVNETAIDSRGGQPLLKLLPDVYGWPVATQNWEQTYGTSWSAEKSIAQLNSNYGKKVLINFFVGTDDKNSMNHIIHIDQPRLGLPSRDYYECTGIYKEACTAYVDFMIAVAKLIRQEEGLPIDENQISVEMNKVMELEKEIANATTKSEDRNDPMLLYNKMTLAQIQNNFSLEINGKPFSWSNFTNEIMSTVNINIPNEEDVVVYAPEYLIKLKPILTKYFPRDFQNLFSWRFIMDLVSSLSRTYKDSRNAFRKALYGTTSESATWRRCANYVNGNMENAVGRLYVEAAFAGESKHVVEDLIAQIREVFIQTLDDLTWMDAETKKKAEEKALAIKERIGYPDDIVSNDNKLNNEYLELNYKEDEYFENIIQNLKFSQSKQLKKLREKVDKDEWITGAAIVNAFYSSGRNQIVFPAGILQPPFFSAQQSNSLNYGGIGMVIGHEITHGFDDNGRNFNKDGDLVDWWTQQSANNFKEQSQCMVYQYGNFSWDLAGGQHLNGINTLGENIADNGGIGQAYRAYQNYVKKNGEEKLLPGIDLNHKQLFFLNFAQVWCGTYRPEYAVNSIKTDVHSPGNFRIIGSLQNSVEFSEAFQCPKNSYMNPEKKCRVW
Procedure, shortened: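 NEP purified to homogeneity from rabbit kidney (single 94 kD band on SDS-PAGE), 1 pmol/100 μL final. Enzyme preincubated 15 min at 25 °C with or without increasing inhibitor in 50 mM Tris-HCl pH 7.0. [3H]D-Ala2-Leu-enkephalin then added at 20 nM final and the reaction stopped after 30 min with HCl. IC50 from log probit analysis of five inhibitor concentrations, mean ± SEM of four independent experiments.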

[1] = Inhibition of [3H]Leu-enkephalin binding to aminopeptidase; parameters: species or system Sus scrofa
Procedure, shortened: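 Uses commercial purified pig kidney aminopeptidase N without further purification. Enzyme preincubated 15 min at 25 °C with inhibitor in 50 mM Tris-HCl pH 7.0. [3H]Leu-enkephalin then added at 10 nM final (Km 50 μM) and the reaction stopped with HCl. IC50 by log probit analysis of five inhibitor concentrations, mean ± SEM of four independent experiments.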

[2] = Inhibition of [3H]Leu-enkephalin binding to Dipeptidyl aminopeptidase (DAP); parameters: species or system Rattus norvegicus
Procedure, shortened: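 Membrane-bound DAP partially purified from rat brain. […] IC50 by log probit analysis of five inhibitor concentrations, mean ± SEM of four independent experiments.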

Row | Compound | IC50 (Neprilysin) [nM] | IC50 [1] [nM] | IC50 [2] [nM]
1 | CN(O)C(=O)[C@@H](Cc1ccccc1)NC(=O)CC(=O)O | 6070 |  | 
2 | CC(C(=O)O)C(=O)NC(Cc1ccccc1)C(=O)NO (stereo in doubt; 8) | 945 | 6100 | 2700
3 | O=C(O)CNC(=O)C(CC(=O)NO)Cc1ccccc1 (racemic) |  | 2000 | 21
4 | O=C(O)CC(=O)N[C@H](CC(=O)NO)Cc1ccccc1 | 2.5 | 150000 | 450
5 | CC(C(=O)O)C(=O)NC(Cc1ccccc1)C(=O)NO (stereo in doubt; 9) | 320 | ~100000 | 71
6 | O=C(O)CNC(=O)C(Cc1ccccc1)C(=O)NO (racemic) |  | 100000 | 35000
7 | CN(O)C(=O)C[C@@H](Cc1ccccc1)NC(=O)CC(=O)O | 1730 | > 100000 | 
8 | O=C(CC(Cc1ccccc1)NC(=O)C(Cc1ccccc1)C(=O)O)NO (stereo unspecified) | 3.7 | 6200 | 32.5
9 | O=C(O)CC(=O)N[C@@H](Cc1ccccc1)C(=O)NO | 2500 | 400000 | 2000
10 | C[C@H](NC(=O)[C@@H](CC(=O)NO)Cc1ccccc1)C(=O)O (racemic) [KELATORPHAN] | 1.7 | 380 | 0.9
11 | O=C(O)CC(=O)N[C@@H](CC(=O)NO)Cc1ccccc1 | 0.5 | 2000 | 140
12 | O=C(O)CC(=O)N[C@H](Cc1ccccc1)C(=O)NO | 3350 | ~20000 | ~32000
13 | CC(C(=O)O)C(=O)NC(CC(=O)NO)Cc1ccccc1 (stereo unspecified) | 1.6 | 8600 | 17.5
14 | O=C(CC(Cc1ccccc1)C(=O)NC(Cc1ccccc1)C(=O)O)NO (racemic) | 2.5 | 130 | 
